# Screening data: PubChem BioAssay, The Scripps Research Institute Molecular Screening Center
# S1P1 ag pot: S1P1 agonists and agonism potentiators, primary screen, cell-based, primary and confirmation screens, CRE-bla reporter | S1P1 CRE-bla cells, forskolin, beta-lactamase FRET, potentiator mode; S1P1 agonist co-added at EC20, 2 nM; 100% = saturating reference agonist, 0% = basal | activation, % at 9.5 µM | actives 0.57% (n = 56,000);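 active = activation above a cutoff set at the mean activation of all tested compounds plus 3 SD, cut at about 54% in these data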;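 also: forskolin at 4 µM as EC80 and the EC20 agonist is SEW2871; 100% = SEW2871 at its EC100 plus forskolin at EC80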
# 5HT1a antag: human 5-HT1a receptor antagonists, primary screen, cell-based, CHO, Ga15 NFAT-bla reporter; 5-hydroxytryptamine receptor 1A (Homo sapiens), P08908; CHO 5-HT1a Ga15 NFAT-bla reporter, antagonist mode; inhibition, % at 10 µM; actives 0.68% (n = 62,000); AID 612, 2007;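 active = inhibition above the mean of all tested compounds plus 3 SD, cut at about 43% in these data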;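 also: receptor stimulated by 5-CT agonist at 100 nM near EC80; beta-lactamase reporter measured by ratiometric fluorescence of a cleavable substrate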
# Target sequence (P08908 whole entry, looked up): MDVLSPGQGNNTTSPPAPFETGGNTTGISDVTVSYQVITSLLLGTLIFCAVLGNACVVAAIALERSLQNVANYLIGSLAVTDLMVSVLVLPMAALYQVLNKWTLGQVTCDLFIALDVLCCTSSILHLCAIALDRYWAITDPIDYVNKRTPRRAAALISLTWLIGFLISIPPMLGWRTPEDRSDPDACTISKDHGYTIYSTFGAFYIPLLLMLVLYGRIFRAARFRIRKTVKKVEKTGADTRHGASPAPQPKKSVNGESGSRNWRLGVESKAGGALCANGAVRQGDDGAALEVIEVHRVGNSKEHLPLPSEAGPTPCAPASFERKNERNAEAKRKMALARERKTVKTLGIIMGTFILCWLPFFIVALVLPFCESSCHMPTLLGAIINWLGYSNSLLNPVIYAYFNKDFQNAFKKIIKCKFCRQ
# HTR1E agonist: 5-HT1E receptor agonists, primary screen, cell-based, HTS | AID 574, 2007 | CHO 5-HT1E Ga15 NFAT-bla reporter, FRET; 0% DMSO wells, 100% control agonist wells | actives 0.69% (n = 65,000) | activation, % at 6 µM;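 active = activation above a set limit, the screen-wide mean activation plus 3 SD, cut at about 8.5% in these data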;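 also: 100% = positive control agonist at 1 µM giving full maximal response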
# HTR1A agonist: human 5-HT1a receptor agonists, primary screen, cell-based, CHO, Ga15 NFAT-bla reporter | activation, % at 10 µM | actives 0.56% (n = 65,000) | CHO 5-HT1a Ga15 NFAT-bla reporter, FRET ratio; 0% basal, 100% maximal reference agonist | AID 567, 2006 | 5-hydroxytryptamine receptor 1A (Homo sapiens), P08908;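 active = activation above the screen-wide mean activation plus 3 SD, cut at about 19% in these data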;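 also: 0% = DMSO wells and 100% = 5-CT at EC100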
# 5HT1E antag: 5-HT1E receptor antagonists, primary screen, cell-based, HTS; 5-hydroxytryptamine receptor 1E (Homo sapiens), P28566; CHO 5-HT1E Ga15 NFAT-bla reporter, FRET, antagonist; inhibition, % at 6 µM; actives 0.99% (n = 65,000);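 active = inhibition above a set limit, the mean inhibition across every tested compound plus 3 SD, cut at about 29% in these data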;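 also: signal is the 460 over 535 nm emission ratio of beta-lactamase substrate; 0% = agonist plus DMSO wells and 100% = wells without agonist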
# S1P3 agonist: human S1P3 receptor agonists, primary screen, cell-based, primary and confirmation, NFAT-BLA reporter; Sphingosine 1-phosphate receptor 3 (Homo sapiens), Q99500; S1P3 NFAT-BLA reporter cells, agonism, FRET ratio; relative to 1 µM S1P, basal subtracted; activation, % at 4.5 µM; actives 0.1% (n = 60,000);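 active = activation above the screen-wide mean plus 3 SD, cut at about 4.5% in these data, passing the limit was not always enough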
#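 material = human S1P3 NFAT-BLA reporter CHO cells | schedule = 4 h compound at 37 °C, 2 h substrate at RT | measured by = fluorescent BLA substrate, ex 405 nm, em 460/535 nm ratio | controls = 1 µM S1P reference | replication = primary once, confirmation triplicate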
# * = called active by the depositor; x = no result shown. The list is not random: actives were taken first. Their share in the collection is about 3%.
SMILES,S1P1 ag pot,5HT1a antag,HTR1E agonist,HTR1A agonist,5HT1E antag,S1P3 agonist
CCCCOc1ncnc2c1[nH]c1ccc(F)cc12,116*,-2,0,-1,18,-2
CCCCN1C(=O)c2ccc(C(=O)Nc3c(N)n(CCCC)c(=O)n(C)c3=O)cc2C1=O,x,-2,-2,2,-2,x
COc1cccc(N2CCN(Cc3coc4c(Cl)cc(Cl)cc4c3=O)CC2)c1,-5,-1,32*,1,-4,0
O=C(CSc1nnc(Cc2csc(Nc3cccc(Cl)c3)n2)o1)N1CCc2ccccc21,78*,-8,0,1,-1,-1
COc1cc(NC(=O)c2cccc3c2C(=O)N(Cc2cccnc2)C3)cc(OC)c1OC,-25,18,1,3,30*,2
C/C=C/CSc1nc2c(c(=O)[nH]c(=O)n2C)n1Cc1ccc(C)cc1,-6,-9,-1,1,9,-1
CC(=O)C1=C(O)C=C(c2ccco2)CC1c1ccco1 (centres undefined),-22,12,-2,-3,6,0
COC(=O)c1cnn2c(C)c(Cc3cccc(F)c3)c(C)nc12,-13,-8,1,3,30*,-1
NC(=O)c1ccc(OCC(F)(F)C(F)(F)C(F)(F)C(F)(F)C(F)(F)C(F)F)cc1,63*,17,-2,-2,9,-1
CCc1nnc(NC(=O)CSc2ncc(-c3ccccc3)n2CC)s1,6,5,0,1,5,0
c1ccc(CNc2ncnc3nc[nH]c23)nc1,0,-2,0,-3,5,-1
O=C(CSc1nc2ccccc2c(=O)n1CC1CCCCC1)N1CCOCC1,2,x,0,2,3,-4
CC(C)n1c2ccccc2c2nc3ccccc3nc21,-38,6,0,5,32*,0
CCOC(=O)c1cc2sccc2n1CC(=O)c1ccc2c(c1)OCCO2,25,19,22*,-1,-1,-2
Cn1nc(CC(=O)Nc2ccc(N3CCN(C(=O)OC(C)(C)C)CC3)cc2)c2ccccc2c1=O,84*,8,0,1,3,-2
Cc1cc(=O)oc2cc3c(cc12)OCCN3,-55,-36,12*,25*,-15,2
Cc1ccc(-n2c(C)cc(C(=O)CSc3nnnn3C)c2C)cc1,87*,-4,0,-1,-2,0
COc1ccc(-n2ncc3c(N4CCC(C)CC4)ncnc32)cc1,-5,1,0,0,3,-1
Cc1ccc(-c2nn(C)c(=O)c3ccccc23)cc1S(=O)(=O)N1CCCC1,-50,10,2,0,36*,0
COc1ccc(N2C(=O)C3CCCN3C2c2cccc(Br)c2)cc1 (centres undefined),-6,-7,0,0,-5,1
Cc1oc(-c2cccs2)nc1CS(=O)CC(=O)NC1CCCCCC1 (centres undefined),10,8,0,-2,0,-1
CNC(=O)c1ccc(-c2sc3nc(N4CCOCC4)c4c(c3c2N)CCCC4)o1,x,6,2,4,32*,0
CCOC(=O)Cc1cnc(NC(=O)NC(C(=O)OCC)(c2ccccc2)C(F)(F)F)s1 (centres undefined),-1,-11,0,0,-5,0
O=C(Cc1cccs1)N(Cc1ccco1)C1(C(=O)NC2CCCC2)CCCCC1,x,63*,0,-3,1,x
c1ccc(-c2nc(-n3ccnc3)nc(-n3ccnc3)n2)cc1,-45,-9,1,-2,6,0
SMILES,S1P1 ag pot,5HT1a antag,HTR1E agonist,HTR1A agonist,5HT1E antag,S1P3 agonist
O=C(CCCN1Cc2ccccc2C1)c1ccc(F)cc1,-4,27,1,22*,1,-2
O=C(O)C1CC(=O)N(c2ccc(OCc3c(F)cccc3Cl)cc2)C1 (centres undefined),-10,4,-1,-1,12,-1
Cn1c(-c2ccccc2)cnc1SCc1nc2ccccc2c(=O)[nH]1,12,-24,59*,0,-15,0
CC(=O)c1c(C)[nH]c(C(=O)OCc2nnc(-c3ccccc3)o2)c1C,1,0,1,-1,35*,-1
CCN(CC)CCCN1C(=O)C(=O)/C(=C(/O)c2ccc3c(c2)OCO3)C1c1ccccn1 (centres undefined),-5,2,0,0,7,-1
O=C(Cn1c(CN2CCCCC2)nc2ccccc2c1=O)NCc1ccco1,-11,8,0,-2,0,-1
Cc1cccc2cc(C#N)c(N3CCN(C)CC3)nc12,-16,-3,23*,2,-5,0
COc1cccc(C2C(C(=O)c3cccs3)=C(O)C(=O)N2CCCn2ccnc2)c1OC (centres undefined),x,4,2,1,9,-1
c1csc(CCNc2ncnc3sc4c(c23)CCC4)c1,153*,32,1,3,16,-2
CC(=O)c1cccc(NC(=O)c2nccnc2C(=O)O)c1,11,-14,-1,109*,5,1
O=C1OCCC1Sc1nc(-c2ccccc2)cs1 (centres undefined),x,-13,0,-3,-2,1
Cc1nnc(NCc2ccco2)c2ccccc12,0,-15,-1,-1,-7,-1
Cc1cc2nc(NC3=NCN(CCCN4CCOCC4)CN3)nc(C)c2cc1C,-5,-1,0,-1,-2,-1
COC(=O)c1cc2oc(C)cc2n1CC(=O)N(C)c1ccccc1,0,-6,11*,-1,-5,-1
COc1cccc(OCCN2CCN(c3ncnc4c3cnn4-c3ccccc3)CC2)c1,-1,x,0,6,-10,-4
COc1nc(OC)nc(N2CCC(C(=O)Nc3cccc4ccccc34)CC2)n1,-16,10,0,-4,8,-1
